The target in data set [1] is D(2) dopamine receptor (Homo sapiens, UniProt P14416). Kind of data set: Agonist activity at human recombinant dopamine D2 receptor expressed in rat pituitary cells assessed as inhibition of forskolin-stimulated cAMP accumulation. Format: functional, cell-based, Pituitary gland cell. Background: Changes in cAMP serve as a functional read-out for many G protein-coupled receptors.

A short description of data set [2]: Clearance in rat. Format: ADME, organism-based. The note with it: in vivo.
Data set [3] concerns the target D(3) dopamine receptor (Homo sapiens, UniProt P35462). Kind of data set: Agonist activity at human recombinant dopamine D3 receptor expressed in CHO cells assessed as inhibition of forskolin-stimulated cAMP accumulation. The format is functional, cell-based.
Data set [4] can be described thus: Clearance in human. The note with it: in vivo. The format is ADME, organism-based.
Data set [5] in a line: Stability in human hepatocytes. Format: ADME, cell-based, Liver, Hepatocyte. The method in brief:
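Rat, dog and human hepatocyte incubations; read-out was the disappearance half-life of parent compound, in minutes.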

Some results are limits rather than exact numbers.

Sequence of D(2) dopamine receptor (P14416 whole entry): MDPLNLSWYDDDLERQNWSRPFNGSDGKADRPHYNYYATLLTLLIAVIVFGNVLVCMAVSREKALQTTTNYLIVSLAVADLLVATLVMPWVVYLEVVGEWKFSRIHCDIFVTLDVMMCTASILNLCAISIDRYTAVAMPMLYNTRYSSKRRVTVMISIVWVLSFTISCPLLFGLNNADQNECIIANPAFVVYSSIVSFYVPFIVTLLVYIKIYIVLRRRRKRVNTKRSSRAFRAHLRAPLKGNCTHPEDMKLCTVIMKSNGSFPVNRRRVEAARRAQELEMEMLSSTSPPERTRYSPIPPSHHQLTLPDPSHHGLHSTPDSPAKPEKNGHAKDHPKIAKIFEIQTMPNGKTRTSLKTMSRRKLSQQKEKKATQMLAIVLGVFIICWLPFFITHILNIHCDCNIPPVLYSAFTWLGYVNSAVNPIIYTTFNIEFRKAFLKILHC
Sequence of D(3) dopamine receptor (P35462 whole entry): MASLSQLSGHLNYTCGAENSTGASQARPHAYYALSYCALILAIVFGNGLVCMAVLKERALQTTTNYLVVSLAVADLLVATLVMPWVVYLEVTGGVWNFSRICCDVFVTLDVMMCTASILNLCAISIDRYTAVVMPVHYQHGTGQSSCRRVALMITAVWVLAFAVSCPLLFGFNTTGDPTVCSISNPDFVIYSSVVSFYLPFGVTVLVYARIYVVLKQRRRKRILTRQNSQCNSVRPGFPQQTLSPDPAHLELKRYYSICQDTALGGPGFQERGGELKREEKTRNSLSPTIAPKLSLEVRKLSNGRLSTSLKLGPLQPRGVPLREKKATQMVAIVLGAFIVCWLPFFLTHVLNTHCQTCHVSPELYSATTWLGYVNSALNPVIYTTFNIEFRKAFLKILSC

In the case of `CCCN1CCO[C@H](c2cc(O)cc(O)c2)C1`, the EC50 (as a rule, the concentration that produces a half-maximal response) in data set [1] is over 10000 nM; in data set [3], 32 nM. Besides, in data set [2], the clearance (in general, a measure of how efficiently the substance is removed, as volume per time) came to 188 mL/min/kg. For the same compound, the Emax (usually the size of the effect at its maximum, as opposed to the concentration needed) in data set [3] is over 90%. On to `CCCN1CCOC(c2ccc(O)c(-n3cnnc3)c2)C1` (stereo unspecified), for which the EC50 in data set [3] is over 1000 nM. Regarding `CCCN1CCOC(c2cccc(O)c2)C1` (stereo unspecified), the EC50 in data set [1] was over 10000 nM; in data set [3], 27 nM. As for `CCCN1CCOC(c2cc(O)ccc2Br)C1` (stereo unspecified), in data set [3], the EC50 was over 10000 nM. Take `CCCN1CCO[C@@H](c2cccc(O)c2)C1`: the values for the EC50 in data set [1] and in data set [3] were over 10000 nM and over 5000 nM, respectively.

`CCCN1CCOC(c2ccc(Cl)c(O)c2)C1` (stereo unspecified): the EC50 in data set [3] was over 688 nM. As to `Oc1cccc(C2CNCCO2)c1` (stereo unspecified), the EC50 in data set [1] was 7200 nM; in data set [3] it was 864 nM.

Compound `CC(C)(C)NCC(O)c1cc(O)cc(O)c1` (stereo unspecified) [TERBUTALINE] yielded a clearance in data set [4] of 3.1 mL/min/kg.

Regarding `CCCN(CCC)CCc1cccc2c1CC(=O)N2` [ROPINIROLE], the EC50 in data set [1] came to 83 nM. For `CCCN1CCOC(c2cccc(OC)c2)C1` (stereo unspecified), the EC50 in data set [1] is over 10000 nM; in data set [3] it was over 1000 nM.

On to `CCCN1CCOC(c2cccc(Cl)c2)C1` (stereo unspecified), for which the EC50 in data set [1] was over 10000 nM; in data set [3], over 2800 nM. Turning to `CCCN1CCOC(c2cccc(O)c2C)C1` (stereo unspecified), the EC50 in data set [3] was over 1000 nM. For the compound `CNC[C@H](O)c1cccc(O)c1` [PHENYLEPHRINE], the clearance in data set [4] worked out at 30 mL/min/kg. Consider `CCCN1CCOC(c2cc(O)cc(O)c2)C1` (stereo unspecified), for which the EC50 in data set [3] amounted to 37 nM. Still for that read-out and setting: next, `CCCN1CCOC(c2ccc(F)c(O)c2)C1` (stereo unspecified): 35 nM; `CCCN1CCOC(c2cccc(-c3nnc[nH]3)c2)C1` (stereo unspecified): over 1000 nM. With `CCCN1CCOC(c2cccc(NS(C)(=O)=O)c2)C1` (stereo unspecified), the EC50 in data set [1] and in data set [3] was over 1000 nM throughout. For the compound `CCCN1CCOC(c2ccc(O)c(C(N)=O)c2)C1` (stereo unspecified), the EC50 in data set [3] was determined as 427 nM. For `CCCN1CCOC(c2ccc(O)c(NS(C)(=O)=O)c2)C1` (stereo unspecified), the EC50 in data set [3] was over 1000 nM. Take `COCCN1CCOC(c2cccc(O)c2)C1` (stereo unspecified): the EC50 in data set [1] was over 10000 nM; in data set [3] it was over 3000 nM. The like results for `CC(=O)NCCCCN1CCOC(c2cccc(O)c2)C1` (stereo unspecified) were, in that order, over 10000 nM and over 10000 nM. In the case of `CCCN1CCOC(c2ccc(O)cc2)C1` (stereo unspecified), in data set [3], the EC50 was over 1000 nM.

As for `CCCN1CCOC(c2cccc(C(N)=O)c2)C1` (stereo unspecified), the EC50 in data set [3] is over 1000 nM.

Regarding `CCCN1CCC[C@@H]2Cc3nc(N)ncc3C[C@H]21` [QUINELORANE], the half-maximal effective concentration (EC50) in data set [1] worked out at 2 nM. Regarding `CCCN1CCOC(c2ccc(O)c(C(C)=O)c2)C1` (stereo unspecified), in data set [3], the EC50 was over 1000 nM. Same read-out and setting: next, `CCCN1CCOC(c2cc(O)cc(C#N)c2)C1` (stereo unspecified): over 10000 nM; `CCCN1CCOC(c2cccc(C#N)c2)C1` (stereo unspecified): over 1000 nM. For the compound `CCN1CCOC(c2cccc(O)c2)C1` (stereo unspecified), the EC50 is over 30000 nM in data set [1] and 547 nM in data set [3].

In the case of `CCCN1CCOC(c2cccc(OC(F)(F)F)c2)C1` (stereo unspecified), the EC50 in data set [1] and in data set [3] was over 1000 nM each time. With `CCCN1CCOC(c2ccc(CO)c(O)c2)C1` (stereo unspecified), the EC50 in data set [3] is over 5900 nM.

In the case of `CCCN1CCOC(c2ccc(O)c(C#N)c2)C1` (stereo unspecified), the EC50 in data set [3] is over 1000 nM. `CCCN1CCOC(c2cccc(C(=O)O)c2)C1` (stereo unspecified): the results for the EC50 in data set [1] and in data set [3] were over 10000 nM and over 1000 nM, respectively.

Turning to `CCCN1CCOC(c2ccccc2)C1` (stereo unspecified), the EC50 was over 10000 nM in data set [1] and over 1000 nM in data set [3]. For the compound `CCCN1CCOC(c2cccc(C(=O)OC)c2)C1` (stereo unspecified), the EC50 in data set [3] is over 1000 nM. In the case of `CCCN1CCOC(c2ccc(O)c(N)c2)C1` (stereo unspecified), the EC50 in data set [3] is 40 nM. Take `CCCN1CCOC(c2cccc(S(C)(=O)=O)c2)C1` (stereo unspecified): the EC50 in data set [1] was over 10000 nM; in data set [3], over 1000 nM. Regarding `CCCN1CCO[C@H](c2ccc(F)c(O)c2)C1`, in data set [5], the half-life (commonly how long it takes for the measured level to halve) worked out at 21 min. In addition, the EC50 in data set [1] is over 10000 nM. Moreover, in data set [3], the EC50 turned out to be 36 nM and the Emax is over 90%.

As to `CCCN1CCOC(c2cccc(SC)c2)C1` (stereo unspecified), the figures for the EC50 in data set [1] and in data set [3] were over 10000 nM and over 1000 nM, respectively. Regarding `CCCN1CCOC(c2cccc(N)c2)C1` (stereo unspecified), the EC50 in data set [1] and in data set [3] was over 1000 nM throughout. As to `CCCN1CCOC(c2cc(O)cc(C(N)=O)c2)C1` (stereo unspecified), the EC50 in data set [3] is over 10000 nM.

Consider `C=CCN1CCOC(c2cccc(O)c2)C1` (stereo unspecified), for which the EC50 is over 100000 nM in data set [1] and 1310 nM in data set [3].

As for `CCCN1CCOC(c2cccc(CO)c2)C1` (stereo unspecified), the EC50 in data set [3] is over 1000 nM.

With `CCCN1CCO[C@@H](c2cc(O)cc(O)c2)C1`, the EC50 in data set [1] and in data set [3] was over 10000 nM in each case. Take `CCCN1CCO[C@@H](c2ccc(F)c(O)c2)C1`: the EC50 in data set [1] and in data set [3] was over 10000 nM each time.

For `CCCN1CCOC(c2cccc(-c3ncc[nH]3)c2)C1` (stereo unspecified), the EC50 in data set [1] is over 10000 nM; in data set [3] it was over 1000 nM. In the case of `CCCN1CCOC(c2ccc(O)c(CO)c2)C1` (stereo unspecified), the EC50 in data set [3] is over 1000 nM.

These data come from ChEMBL document CHEMBL1140586, “Design and synthesis of a functionally selective D3 agonist and its in vivo delivery via the intranasal route” (Bioorg Med Chem Lett, 2007).
